Data from ChEMBL document CHEMBL2401736, “HCV NS5A replication complex inhibitors. Part 5: discovery of potent and pan-genotypic glycinamide cap derivatives” (Bioorg Med Chem Lett, 2013).

What was measured:
[1] = Dissociation constant, pKa of the compound in MeOH/H2O at pH 2 to 11; format: physicochemical
In short: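 pKa found by potentiometric titration over pH 2–11 in varying MeOH/H2O mixtures.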

[2] = test system: Bovine viral diarrhea virus 1; assay: Antiviral activity against Bovine viral diarrhea virus by luciferase assay; format: functional, organism-based
In short: (§1)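 EC50 values are means of at least two experiments, with at most threefold variation between them.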

[3] = test system: Hepatitis C virus; assay: Antiviral activity against Hepatitis C virus genotype 1b by FRET assay; format: functional, organism-based, Hepacivirus hominis; in short: as §1
[4] = test system: Hepatitis C virus; assay: Antiviral activity against Hepatitis C virus genotype 1a by ELISA; format: functional, organism-based, Hepacivirus hominis, subtype 1a; in short: as §1
[5] = Permeability of the compound across human Caco2 cells; format: ADME, cell-based; conditions: Caco-2, read-out: permeability
[6] = Metabolic stability in rat liver microsomes assessed as compound remaining after 10 mins; format: ADME, Microsome; conditions: read-out: Stability
In short: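 Compound incubated with rat liver microsomes for 10 min; read-out is the percentage of parent remaining.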

[7] = Clearance in rat at 2 mg/kg, iv after 4 hrs; format: ADME, organism-based; design: dose 2 mg/kg, route intravenous; conditions: in vivo
In short: (§2)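 Rat 4 h PK screen: 2 mg/kg IV and 5 mg/kg PO, each dose as its line states. Plasma sampled 5 times (0.17, 0.5, 1, 2 and 4 h); n = 2 rats.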

[8] = AUC (0 to 4 hrs) in rat at 2 mg/kg, iv; format: ADME, organism-based; design: time < 4 hr, dose 2 mg/kg, route intravenous; conditions: plasma; in short: as §2
[9] = (§3) AUC (0 to 4 hrs) in rat at 5 mg/kg, po; format: ADME, organism-based, Plasma; design: time < 4 hr, dose 5 mg/kg, route oral; conditions: plasma; in short: as §2
[10] = test system: Hepatitis C virus; assay: Antiviral activity against Hepatitis C virus genotype 1b harboring NS5A L31V/Y93H double mutant by FRET assay; format: functional, organism-based, Hepacivirus hominis
[11] = test system: Hepatitis C virus; assay: Antiviral activity against Hepatitis C virus genotype 5a; format: functional, organism-based, Hepacivirus hominis
[12] = test system: Hepatitis C virus; assay: Antiviral activity against Hepatitis C virus genotype 3a YH; format: functional, organism-based, Hepacivirus hominis; conditions: subtype 3a YH
[13] = test system: Hepatitis C virus; assay: Antiviral activity against Hepatitis C virus genotype 4a; format: functional, organism-based, Hepacivirus hominis
[14] = test system: Hepatitis C virus; assay: Antiviral activity against Hepatitis C virus genotype 3a; format: functional, organism-based, Hepacivirus hominis
[15] = test system: Hepatitis C virus; assay: Antiviral activity against Hepatitis C virus genotype 2a NIH; format: functional, organism-based, Hepacivirus hominis; conditions: subtype 2a NIH
[16] = test system: Hepatitis C virus; assay: Ratio of EC50 for Hepatitis C virus genotype 1b harboring NS5A L31V/Y93H double mutant to EC50 for Hepatitis C virus genotype 1b; format: functional, Hepacivirus hominis
[17] = test system: Rattus norvegicus; assay: as §3; format: ADME, organism-based, Plasma; design: time < 4 hr, dose 5 mg/kg, route oral; conditions: in vivo, 4 h, BLD = below limit of detection; in short: as §2
[18] = Bovine viral diarrhea virus isolates and strains

| pKa [1] | EC50 [2, 18] | EC50 ([3]; Hepatitis C virus, genotype 1b) | EC50 ([4]; Hepatitis C virus, subtype 1a) | EC50 [11] | EC50 [12] | EC50 [13] | EC50 [14] | EC50 [15] | SMILES | further results |
| --- | --- | --- | --- | --- | --- | --- | --- | --- | --- | --- |
| 4.6 | > 10000 nM | < 4.6 nM | 125 nM | – | – | – | – | – | O=C(Nc1ccc(C#Cc2ccc(NC(=O)[C@@H]3CCCN3C(=O)[C@@H](c3ccccc3)N3CCOCC3)cc2)cc1)[C@@H]1CCCN1C(=O)[C@@H](c1ccccc1)N1CCOCC1 | – |
| 8.1 | 1380 nM | < 4.6 nM | 19 nM | – | – | – | – | – | O=C(Nc1ccc(C#Cc2ccc(NC(=O)[C@@H]3CCCN3C(=O)[C@@H](c3ccccc3)N3CCCC3)cc2)cc1)[C@@H]1CCCN1C(=O)[C@@H](c1ccccc1)N1CCCC1 | – |
| – | > 10000 nM | 0.005 nM | 24 nM | – | – | – | – | – | CC(=O)N[C@H](C(=O)N1CCC[C@H]1C(=O)Nc1ccc(C#Cc2ccc(NC(=O)[C@@H]3CCCN3C(=O)[C@@H](NC(C)=O)c3ccccc3)cc2)cc1)c1ccccc1 | Papp [5]: < 1.5 ×10⁻⁶ cm/s; remaining at 10 min [6]: 100%; clearance [7]: 13.3 mL/min/kg; AUC(0-t) at 4 h [8]: 2.11 µM·h; AUC(0-t) at 4 h [9]: 0.093 µM·h |
| – | > 10000 nM | 7.1 nM | 19 nM | 3 nM | 74.9 nM | > 10000 nM | 3.2 nM | 14 nM | COc1cccc2c(C(=O)N3CCC[C@H]3C(=O)Nc3ccc(/C=C/c4ccc(NC(=O)[C@@H]5CCCN5C(=O)c5nc(Cl)cc6c(OC)cccc56)cc4)cc3)nc(Cl)cc12 | – |
| 2.5 | – | < 4.6 nM | 388 nM | – | – | – | – | – | O=C1CN(C(C(=O)N2CCC[C@H]2C(=O)Nc2ccc(C#Cc3ccc(NC(=O)[C@@H]4CCCN4C(=O)C(c4ccccc4)N4CCNC(=O)C4)cc3)cc2)c2ccccc2)CCN1 (stereo partly specified) | – |
| – | > 10000 nM | 0.086 nM | > 10000 nM | < 0.23 nM | > 3000 nM | 0.16 nM | 0.3 nM | 260 nM | O=C(Nc1ccc(/C=C/c2ccc(NC(=O)[C@@H]3CCCN3C(=O)Cc3ccccc3)cc2)cc1)[C@@H]1CCCN1C(=O)Cc1ccccc1 | – |
| – | – | – | – | – | – | – | – | – | CN1CCN(C(C(=O)N2CCC[C@H]2C(=O)Nc2ccc(C#Cc3ccc(NC(=O)[C@@H]4CCCN4C(=O)C(c4ccccc4)N4CCN(C)CC4)cc3)cc2)c2ccccc2)CC1 (stereo in doubt; 5i.1) | Papp [5]: < 1.5 ×10⁻⁶ cm/s; remaining at 10 min [6]: 100%; AUC [17]: BLD; EC50 [2]: > 3330 nM; EC50 [3]: 0.152 nM; EC50 [4]: < 4.6 nM |

| SMILES | pKa [1] | EC50 [2, 18] | EC50 ([3]; Hepatitis C virus, genotype 1b) | EC50 ([4]; Hepatitis C virus, subtype 1a) | EC50 [11] | EC50 [12] | EC50 [13] | EC50 [14] | EC50 [15] | further results |
| --- | --- | --- | --- | --- | --- | --- | --- | --- | --- | --- |
| COC(=O)N[C@@H](C(=O)N1CCC[C@H]1C(=O)Nc1ccc(C#Cc2ccc(NC(=O)[C@@H]3CCCN3C(=O)[C@H](NC(=O)OC)c3ccccc3)cc2)cc1)c1ccccc1 | – | > 10000 nM | 0.013 nM | 26 nM | – | – | – | – | – | EC50 [10]: 382 nM |
| O=C(Nc1ccc(C#Cc2ccc(NC(=O)[C@@H]3CCCN3C(=O)C(c3ccccc3)N3CCC(O)CC3)cc2)cc1)[C@@H]1CCCN1C(=O)C(c1ccccc1)N1CCC(O)CC1 (stereo in doubt; 5g.1) | 6.8 | – | – | – | 0.017 nM | 5.4 nM | 0.042 nM | 0.037 nM | 0.083 nM | Ratio EC50 [16]: >90; EC50 [10]: 12 nM; EC50 [2]: 6980 nM; EC50 [3]: < 0.13 nM; EC50 [4]: 0.82 nM |
